# In ChEMBL document CHEMBL4265871, “Novel alkylated azoles as potent antifungals” (Eur J Med Chem, 2017):
# What was measured:
# Pichia kudriavzevii = assay: Antifungal activity against Candida krusei ATCC 6258 incubated for 48 hrs by modified CLSI M27-A3 protocol based method; assay type: functional; conditions: ATCC 6258, 48 h
# In short: (§1)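 For C. albicans ATCC 10231, C. krusei ATCC 6258 and C. parapsilosis ATCC 22019, MIC-0 was read, meaning complete growth inhibition. For azole controls, MIC-2 (50% growth inhibition) was reported instead. Caspofungin and voriconazole were tested here; other controls came from earlier work.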
# [1] = Selectivity index, ratio of EC50 for toxicity in human BEAS2B cells to MIC50 for antifungal activity against Candida albicans ATCC 64124; assay type: cell-based; conditions: BEAS-2B cells, read-out: Selectivity Index
# In short: (§2)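 Selectivity index is the EC50 against the mammalian line (A549 or BEAS-2B) divided by the MIC against the given fungal strain.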
# [2] = Selectivity index, ratio of EC50 for toxicity in human A549 cells to MIC50 for antifungal activity against Candida albicans ATCC 64124; assay type: cell-based; conditions: read-out: Selectivity Index; in short: as §2
# Nakaseomyces glabratus = assay: Antifungal activity against Candida glabrata ATCC 2001 incubated for 48 hrs by modified CLSI M27-A3 protocol based method; assay type: functional; conditions: ATCC 2001, 48 h
# [3] = Selectivity index, ratio of EC50 for toxicity in human A549 cells to MIC50 for antifungal activity against Candida glabrata ATCC 2001; assay type: cell-based; conditions: read-out: Selectivity Index; in short: as §2
# [4] = Selectivity index, ratio of EC50 for toxicity in human A549 cells to MIC50 for antifungal activity against Aspergillus flavus ATCC MYA-3631; assay type: cell-based; conditions: read-out: Selectivity Index; in short: as §2
# [5] = Selectivity index, ratio of EC50 for toxicity in human A549 cells to MIC50 for antifungal activity against Aspergillus nidulans ATCC 38163; assay type: cell-based; conditions: read-out: Selectivity Index; in short: as §2
# [6] = Selectivity index, ratio of EC50 for toxicity in human A549 cells to MIC50 for antifungal activity against ITC and FLC-resistant Candida albicans ATCC MYA-90819; assay type: cell-based; conditions: read-out: Selectivity Index; in short: as §2
# [7] = Selectivity index, ratio of EC50 for toxicity in human A549 cells to MIC50 for antifungal activity against ITC and FLC-susceptible Candida albicans ATCC MYA-2876; assay type: cell-based; conditions: read-out: Selectivity Index; in short: as §2
# Candida albicans [8] = assay: Antifungal activity against ITC and FLC-susceptible Candida albicans ATCC MYA-2876 incubated for 48 hrs by modified CLSI M27-A3 protocol based method; assay type: functional; conditions: ATCC MYA-2876, 48 h
# In short: (§3)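 Because these Candida strains show trailing growth, MIC-2 was read, meaning 50% growth inhibition. Caspofungin and voriconazole were tested here; other controls came from earlier work.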
# [9] = Toxicity in human BEAS2B cells assessed as reduction in cell viability incubated for 24 hrs by resazurin dye based assay; conditions: BEAS-2B cells
# In short: (§4)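 Toxicity tested in the nucleated lines A549 and BEAS-2B to give EC50 values. Selectivity index is EC50 against the mammalian line divided by the MIC against a given fungal strain.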
# [10] = Selectivity index, ratio of EC50 for toxicity in human BEAS2B cells to MIC50 for antifungal activity against ITC and FLC-susceptible Candida albicans ATCC MYA-2310; assay type: cell-based; conditions: BEAS-2B cells, read-out: Selectivity Index
# In short: (§5)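 Ratio of the compound's EC50 against BEAS-2B cells to its MIC against the named C. albicans strain. […] For C. albicans strains other than ATCC 10231, trailing growth meant MIC-2 was taken, meaning 50% growth inhibition.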
# [11] = Selectivity index, ratio of EC50 for toxicity in human BEAS2B cells to MIC50 for antifungal activity against Aspergillus flavus ATCC MYA-3631; assay type: cell-based; conditions: read-out: Selectivity Index; in short: as §2
# [12] = Selectivity index, ratio of EC50 for toxicity in human BEAS2B cells to MIC50 for antifungal activity against Candida albicans ATCC 10231; assay type: cell-based; conditions: BEAS-2B cells, read-out: Selectivity Index; in short: as §2
# [13] = Selectivity index, ratio of EC50 for toxicity in human A549 cells to MIC50 for antifungal activity against Candida krusei ATCC 6258; assay type: cell-based; conditions: read-out: Selectivity Index; in short: as §2
# [14] = Selectivity index, ratio of EC50 for toxicity in human BEAS2B cells to MIC50 for antifungal activity against Aspergillus nidulans ATCC 38163; assay type: cell-based; conditions: read-out: Selectivity Index; in short: as §2
# [15] = Selectivity index, ratio of EC50 for toxicity in human BEAS2B cells to MIC50 for antifungal activity against ITC and FLC-resistant Candida albicans ATCC 1237; assay type: cell-based; conditions: BEAS-2B cells, read-out: Selectivity Index; in short: as §2
# Candida albicans [16] = assay: Antifungal activity against ITC and FLC-resistant Candida albicans ATCC MYA-90819 incubated for 48 hrs by modified CLSI M27-A3 protocol based method; assay type: functional; conditions: ATCC MYA-90819, 48 h
# Candida parapsilosis = assay: Antifungal activity against Candida parapsilosis ATCC 22019 incubated for 48 hrs by modified CLSI M27-A3 protocol based method; assay type: functional; conditions: Lodderomyces parapsilosis, ATCC 22019, 48 h; in short: as §1
# [17] = Selectivity index, ratio of EC50 for toxicity in human BEAS2B cells to MIC50 for antifungal activity against ITC and FLC-resistant Candida albicans ATCC MYA-1003; assay type: cell-based; conditions: BEAS-2B cells, read-out: Selectivity Index; in short: as §2
# [18] = Selectivity index, ratio of EC50 for toxicity in human BEAS2B cells to MIC50 for antifungal activity against Candida glabrata ATCC 2001; assay type: cell-based; conditions: BEAS-2B cells, read-out: Selectivity Index; in short: as §2
# [19] = Selectivity index, ratio of EC50 for toxicity in human A549 cells to MIC50 for antifungal activity against Candida albicans ATCC 10231; assay type: cell-based; conditions: read-out: Selectivity Index; in short: as §2
# [20] = Selectivity index, ratio of EC50 for toxicity in human A549 cells to MIC50 for antifungal activity against ITC and FLC-susceptible Candida albicans ATCC MYA-2310; assay type: cell-based; conditions: read-out: Selectivity Index; in short: as §2
# [21] = Selectivity index, ratio of EC50 for toxicity in human BEAS2B cells to MIC50 for antifungal activity against Candida krusei ATCC 6258; assay type: cell-based; conditions: BEAS-2B cells, read-out: Selectivity Index; in short: as §2
# [22] = Selectivity index, ratio of EC50 for toxicity in human BEAS2B cells to MIC50 for antifungal activity against ITC and FLC-resistant Candida albicans ATCC MYA-90819; assay type: cell-based; conditions: BEAS-2B cells, read-out: Selectivity Index; in short: as §5
# [23] = Selectivity index, ratio of EC50 for toxicity in human A549 cells to MIC50 for antifungal activity against Aspergillus terreus ATCC MYA-3633; assay type: cell-based; conditions: read-out: Selectivity Index; in short: as §2
# [24] = Selectivity index, ratio of EC50 for toxicity in human A549 cells to MIC50 for antifungal activity against ITC and FLC-resistant Candida albicans ATCC 1237; assay type: cell-based; conditions: read-out: Selectivity Index; in short: as §2
# Candida albicans [25] = assay: Antifungal activity against Candida albicans ATCC 64124 incubated for 48 hrs by modified CLSI M27-A3 protocol based method; assay type: functional; conditions: ATCC 64124, 48 h
# Aspergillus flavus = assay: Antifungal activity against Aspergillus flavus ATCC MYA-3631 incubated for 48 hrs by CLSI M38-A2 protocol based method; assay type: functional; conditions: ATCC MYA-3631, 48 h
# [26] = Toxicity in human A549 cells assessed as reduction in cell viability incubated for 24 hrs by resazurin dye based assay; in short: as §4
# Aspergillus nidulans = assay: Antifungal activity against Aspergillus nidulans ATCC 38163 incubated for 48 hrs by CLSI M38-A2 protocol based method; assay type: functional; conditions: ATCC 38163, 48 h
# [27] = Selectivity index, ratio of EC50 for toxicity in human BEAS2B cells to MIC50 for antifungal activity against ITC and FLC-susceptible Candida albicans ATCC MYA-2876; assay type: cell-based; conditions: BEAS-2B cells, read-out: Selectivity Index; in short: as §5
# Candida albicans [28] = assay: Antifungal activity against ITC and FLC-susceptible Candida albicans ATCC MYA-2310 incubated for 48 hrs by modified CLSI M27-A3 protocol based method; assay type: functional; conditions: ATCC MYA-2310, 48 h
# Candida albicans [29] = assay: Antifungal activity against ITC and FLC-resistant Candida albicans ATCC 1237 incubated for 48 hrs by modified CLSI M27-A3 protocol based method; assay type: functional; conditions: ATCC 1237, 48 h; in short: as §3
# [30] = Selectivity index, ratio of EC50 for toxicity in human A549 cells to MIC50 for antifungal activity against ITC and FLC-resistant Candida albicans ATCC MYA-1003; assay type: cell-based; conditions: read-out: Selectivity Index; in short: as §2
# [31] = Selectivity index, ratio of EC50 for toxicity in human BEAS2B cells to MIC50 for antifungal activity against Aspergillus terreus ATCC MYA-3633; assay type: cell-based; conditions: read-out: Selectivity Index; in short: as §2
# Aspergillus terreus = assay: Antifungal activity against Aspergillus terreus ATCC MYA-3633 incubated for 48 hrs by CLSI M38-A2 protocol based method; assay type: functional; conditions: ATCC MYA-3633, 48 h
# Candida albicans [32] = assay: Antifungal activity against ITC and FLC-resistant Candida albicans ATCC MYA-1003 incubated for 48 hrs by modified CLSI M27-A3 protocol based method; assay type: functional; conditions: ATCC MYA-1003, 48 h; in short: as §3
# Candida albicans [33] = assay: Antifungal activity against Candida albicans ATCC 10231 incubated for 48 hrs by modified CLSI M27-A3 protocol based method; assay type: functional; conditions: ATCC 10231, 48 h; in short: as §1
structure (smiles),measurement,setting,value
CC[C@@H]([C@H](C)O)n1ncn(-c2ccc(N3CCN(c4ccc(OC[C@@H]5CO[C@@](Cn6cncn6)(c6ccc(F)cc6F)C5)cc4)CC3)cc2)c1=O [POSACONAZOLE],MIC50,Pichia kudriavzevii,0.09 µM
same,selectivity ratio,[1],0.4
same,selectivity ratio,[2],1
same,MIC50,Nakaseomyces glabratus,0.17 µM
same,selectivity ratio,[3],308
same,selectivity ratio,[4],154
same,selectivity ratio,[5],190
same,selectivity ratio,[6],1
same,selectivity ratio,[7],5
same,MIC50,Candida albicans [8],11.1 µM
same,EC50 at 24 h,[9],26 µg/mL
same,selectivity ratio,[10],1
same,selectivity ratio,[11],108
same,selectivity ratio,[12],52
same,selectivity ratio,[13],617 to 1230
same,selectivity ratio,[14],133
same,selectivity ratio,[15],2
same,MIC50,Candida albicans [16],44.7 µM
same,MIC50,Candida parapsilosis,< 0.04 µM
same,selectivity ratio,[17],2
same,selectivity ratio,[18],217
same,selectivity ratio,[19],74
same,selectivity ratio,[20],1
same,selectivity ratio,[21],433 to 867
same,selectivity ratio,[22],1
same,selectivity ratio,[23],77
same,selectivity ratio,[24],2
same,MIC50,Candida albicans [25],> 89.2 µM
same,MIC50,Aspergillus flavus,0.34 µM
same,EC50 at 24 h,[26],37 µg/mL
same,MIC50,Aspergillus nidulans,0.28 µM
same,selectivity ratio,[27],3
same,MIC50,Candida albicans [28],44.7 µM
same,MIC50,Candida albicans [29],22.3 µM
same,selectivity ratio,[30],2
same,selectivity ratio,[31],54
same,MIC50,Aspergillus terreus,0.68 µM
same,MIC50,Candida albicans [32],22.3 µM
same,MIC50,Candida albicans [33],0.71 µM
